For 21 compounds, inhibition and IC50 results are on record in ChEMBL document CHEMBL3352813, “Prostaglandin Derivatives: Nonaromatic Phosphodiesterase-4 Inhibitors from the Soft Coral Sarcophyton ehrenbergi” (J Nat Prod, 2014).

The target of assay [1] is T1, 3',5'-cyclic-AMP phosphodiesterase 4D (Homo sapiens, UniProt Q08499). In words: Inhibition of human PDE4D2 catalytic domain (86 to 413 amino acids) expressed in Escherichia coli strain BL21 at 10 uM after 15 mins using [3H]-cAMP by liquid scintillation counting. Put shortly:
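Single-point primary screen of percent inhibition against PDE4D2 at an initial concentration of 10 μM, using [3H]cAMP as substrate and liquid scintillation counting of radioactivity. Enzyme was produced using LB medium. Rolipram served as the reference inhibitor. The method follows the authors' earlier reports.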

Assay [2] concerns the target T1, 3',5'-cyclic-AMP phosphodiesterase 4D. The assay is described as follows: Inhibition of human PDE4D2 catalytic domain (86 to 413 amino acids) expressed in Escherichia coli strain BL21 after 15 mins using [3H]-cAMP by liquid scintillation counting. The method in brief:
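IC50 determined against PDE4D2 only for compounds that gave more than 50% inhibition in the 10 μM primary screen. Substrate was [3H]cAMP and read-out was liquid scintillation counting. Enzyme was produced using LB medium. Rolipram served as the reference inhibitor. The method otherwise follows the authors' earlier reports.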

The structures appear in SMILES notation.

T1 sequence (Q08499 whole entry, the tested form may be a part): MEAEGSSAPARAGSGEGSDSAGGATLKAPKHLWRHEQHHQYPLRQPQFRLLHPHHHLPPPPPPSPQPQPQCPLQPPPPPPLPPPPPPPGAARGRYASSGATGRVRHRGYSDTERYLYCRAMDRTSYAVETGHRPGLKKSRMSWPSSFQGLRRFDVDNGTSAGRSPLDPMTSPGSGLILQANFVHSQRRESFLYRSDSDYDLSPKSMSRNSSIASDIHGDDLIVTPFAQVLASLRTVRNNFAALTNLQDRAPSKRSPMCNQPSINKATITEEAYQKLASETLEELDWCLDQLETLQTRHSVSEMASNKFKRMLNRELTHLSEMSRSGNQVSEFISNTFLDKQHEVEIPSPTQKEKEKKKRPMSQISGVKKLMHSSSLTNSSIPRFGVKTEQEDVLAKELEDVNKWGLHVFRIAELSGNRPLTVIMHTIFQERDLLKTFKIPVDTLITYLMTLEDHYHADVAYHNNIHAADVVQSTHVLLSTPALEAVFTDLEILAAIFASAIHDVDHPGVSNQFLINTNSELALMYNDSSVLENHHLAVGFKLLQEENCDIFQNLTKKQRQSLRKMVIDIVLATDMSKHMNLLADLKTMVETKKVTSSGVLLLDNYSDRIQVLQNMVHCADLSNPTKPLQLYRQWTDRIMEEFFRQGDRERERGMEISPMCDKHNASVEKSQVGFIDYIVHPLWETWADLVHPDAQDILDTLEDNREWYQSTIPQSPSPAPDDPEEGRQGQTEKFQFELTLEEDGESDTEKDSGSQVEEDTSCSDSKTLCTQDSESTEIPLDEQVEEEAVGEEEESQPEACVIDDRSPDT

One may read the inhibition as the change of the read-out against control, counted positive when it falls. The term IC50 denotes the concentration that gives 50% inhibition. Read a high IC50 as a need for much substance. Consider `CCC(=O)CC[C@@H](/C=C/[C@@H]1[C@@H](C/C=C\CCCC(=O)OC)[C@@H](OC(C)=O)C[C@H]1OC(C)=O)OC(C)=O`, for which, in assay [1], the inhibition amounted to 65%. For the same compound, in assay [2], the IC50 stood at 10.6 µM.

With `CCC(CC[C@H](O)/C=C/[C@@H]1[C@@H](C/C=C\CCCC(=O)O)[C@@H](O)C[C@H]1OC(C)=O)OC(C)=O` (stereo partly specified), the inhibition in assay [1] was found to be 3.12%.

As to `CCC(CC[C@@H](/C=C/[C@@H]1[C@@H](C/C=C\CCCC(=O)OC)[C@@H](OC(=O)[C@](OC)(c2ccccc2)C(F)(F)F)C[C@H]1OC(C)=O)OC(=O)[C@](OC)(c1ccccc1)C(F)(F)F)OC(C)=O` (stereo partly specified), in assay [1], the inhibition is 58%. The compound also had an IC50 in assay [2] of 3.6 µM.

With `CCC(CC[C@H](O)/C=C/[C@@H]1[C@@H](C/C=C\CCCC(=O)OC)[C@@H](O)C[C@H]1OC(C)=O)OC(C)=O` (stereo partly specified), in assay [1], the inhibition was -6.05%.

Consider `CCC(O)CC[C@H](O)/C=C/[C@@H]1[C@@H](C/C=C\CCCC(=O)O)[C@@H](O)C[C@H]1O` (stereo partly specified), for which the inhibition in assay [1] was -3.93%.

With `CCC(=O)CC[C@H](O)/C=C/[C@@H]1[C@@H](C/C=C\CCCC(=O)O)[C@@H](O)C[C@H]1O`, the inhibition in assay [1] amounted to 10.1%.

Take `CCC(=O)CC[C@H](O)/C=C/[C@@H]1[C@@H](C/C=C\CCCC(=O)O)[C@@H](O)C[C@H]1OC(C)=O`: the inhibition in assay [1] was found to be 26%.

On to `CCC(=O)CC[C@H](O)/C=C/[C@@H]1[C@@H](C/C=C\CCCC(=O)OC)[C@@H](O)C[C@H]1OC(C)=O`, for which the inhibition in assay [1] is 21.9%.

`CCCCC[C@@H](/C=C/[C@@H]1[C@@H](C/C=C\CCCC(=O)OC)[C@@H](OC(C)=O)C[C@H]1O)OC(C)=O`: in assay [1], the inhibition is 74.7%. Further, in assay [2], it took 4.7 µM to reach half-maximal inhibition (IC50).

Regarding `CCCCC[C@@H](/C=C/[C@@H]1[C@@H](C/C=C\CCCC(=O)OC)[C@@H](OC(C)=O)C[C@H]1OC(C)=O)OC(C)=O`, the inhibition in assay [1] was 94.6%. Further, the IC50 in assay [2] was 1.4 µM.

Consider `CCCCC[C@@H](/C=C/[C@@H]1[C@@H](C/C=C\CCCC(=O)OC)[C@@H](O)C[C@H]1OC(C)=O)OC(C)=O`, for which the inhibition in assay [1] came out at 71.9%. In assay [2], the IC50 came to 5.5 µM.

Consider `CCC(CC[C@@H](/C=C/[C@@H]1[C@@H](C/C=C\CCCC(=O)OC)[C@@H](OC(C)=O)C[C@H]1OC(C)=O)OC(C)=O)OC(C)=O` (stereo partly specified), for which the inhibition in assay [1] came out at 66.5%. Further, inhibition in assay [2] was half-maximal at 3.7 µM (IC50).

As for `CCC(CC[C@@H](/C=C/[C@@H]1[C@@H](C/C=C\CCCC(=O)OC)[C@@H](OC(C)=O)C[C@H]1OC(C)=O)OC(=O)[C@@](OC)(c1ccccc1)C(F)(F)F)OC(C)=O` (stereo partly specified), in assay [1], the inhibition worked out at 15.1%.

In the case of `CCC(CC[C@@H](/C=C/[C@@H]1[C@@H](C/C=C\CCCC(=O)OC)[C@@H](OC(C)=O)C[C@H]1OC(C)=O)OC(=O)[C@](OC)(c1ccccc1)C(F)(F)F)OC(C)=O` (stereo partly specified), the inhibition in assay [1] was found to be 28.4%.

For `CCCCC[C@@H](/C=C/[C@@H]1[C@@H](CCCCCCC(=O)OC)[C@@H](O)C[C@H]1OC(C)=O)OC(C)=O`, the inhibition in assay [1] turned out to be 41.7%.

Take `CCC(CC[C@@H](/C=C/[C@@H]1[C@@H](C/C=C\CCCC(=O)OC)[C@@H](O)C[C@H]1OC(C)=O)OC(C)=O)OC(C)=O` (stereo partly specified): the inhibition in assay [1] came to 38.7%.

Turning to `CCC(CC[C@@H](/C=C/[C@@H]1[C@@H](C/C=C\CCCC(=O)OC)[C@@H](OC(=O)[C@@](OC)(c2ccccc2)C(F)(F)F)C[C@H]1OC(C)=O)OC(=O)[C@@](OC)(c1ccccc1)C(F)(F)F)OC(C)=O` (stereo partly specified), in assay [1], the inhibition worked out at 51.1%. In assay [2], the IC50 was 5.9 µM.

For `CCC(=O)CC[C@@H](/C=C/[C@@H]1[C@@H](C/C=C\CCCC(=O)OC)[C@@H](O)C[C@H]1OC(C)=O)OC(C)=O`, the inhibition in assay [1] came to 57.2%. Further, in assay [2], the midpoint of inhibition, the IC50, lay at 12.1 µM.

As for `CCC(=O)CC[C@@H](/C=C/[C@@H]1[C@@H](C/C=C\CCCC(=O)O)[C@@H](O)C[C@H]1OC(C)=O)OC(C)=O`, the inhibition in assay [1] is 50.4%. In assay [2], this compound registered an IC50 of 16.9 µM.

As to `CCC(CC[C@H](O)/C=C/[C@@H]1[C@@H](C/C=C\CCCC(=O)OC)[C@@H](OC(C)=O)C[C@H]1OC(C)=O)OC(C)=O` (stereo partly specified), the inhibition in assay [1] stood at 11.4%.

Consider `CCCCC[C@@H](/C=C/[C@@H]1[C@@H](/C=C/CCCCC(=O)OC)[C@@H](O)C[C@H]1OC(C)=O)OC(C)=O`, for which, in assay [1], the inhibition worked out at 57.3%. Further, half-maximal inhibition in assay [2] (IC50) required 7.2 µM.
